Experimental data from ChEMBL document CHEMBL4680120, “Novel anti-Alzheimer phenol-lipoyl hybrids: Synthesis, physico-chemical characterization, and biological evaluation” (Eur J Med Chem, 2020).
≈ marks a conversion by molar mass, not a printed value. Calls of active or inactive are those of the source. The calls are words filed in the database; no cut-off is given here.

How the values were obtained:
SH-SY5Y [1] = test: Neuroprotective activity against amyloid beta (1 to 42)-induced toxicity in human SH-SY5Y cells assessed as decrease in EGFR mRNA expression at IC50 measured after 48 hrs by SYBR green dye based RT-qPCR analysis; format: functional, cell-based
Outline: (§1)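 Differentiated SH-SY5Y cells in 6-well plates treated 48 h with Aβ1-42 (20 μM) with or without hybrid. mRNA of AD-related genes measured by RT-qPCR, normalized to β-actin. Expressed as fold change versus untreated cells. Triplicate experiments.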

SH-SY5Y [2] = test: Neuroprotective activity against amyloid beta (1 to 42)-induced toxicity in human SH-SY5Y cells assessed as decrease in APP mRNA expression at IC50 measured after 48 hrs by SYBR green dye based RT-qPCR analysis; format: functional, cell-based; outline: as §1
SH-SY5Y [3] = test: Neuroprotective activity against amyloid beta (1 to 42)-induced toxicity in human SH-SY5Y cells assessed as decrease in TNFalpha mRNA expression at IC50 measured after 48 hrs by SYBR green dye based RT-qPCR analysis; format: functional, cell-based; outline: as §1
SH-SY5Y [4] = test: Neuroprotective activity against amyloid beta (1 to 42)-induced toxicity in human SH-SY5Y cells assessed as increase in ADAM10 mRNA expression at IC50 measured after 48 hrs by SYBR green dye based RT-qPCR analysis; format: functional, cell-based; outline: as §1
[5] = Stability in simulated intestinal fluid at pH 6.8 assessed as relative difference measured after 15 mins in presence of pancreatin by HPLC analysis; format: ADME; details: simulated gi fluid, pH 6.8, 0.25 h
Outline: (§2)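 Incubation in simulated gastric fluid (pH 1.2, pepsin) or simulated intestinal fluid (pH 6.8, pancreatin). Aliquots deproteinized with ice-cold acetonitrile, centrifuged at 4°C and 12000 rpm for 10 min, filtered, analyzed by HPLC. RD% = (Ci − Cf)/Ci × 100. Stable if RD < 5%. Means of three experiments.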

[6] = Stability in simulated gastric fluid at pH 1.2 assessed as relative difference measured after 15 mins in presence of pepsin by HPLC analysis; format: ADME; details: isolated protein, pH 1.2, 0.25 h; outline: as §2
SH-SY5Y [7] = test: Neuroprotective activity against amyloid beta (1 to 42)-induced toxicity in human SH-SY5Y cells assessed as increase in PSEN mRNA expression at IC50 measured after 48 hrs by SYBR green dye based RT-qPCR analysis; format: functional, cell-based; outline: as §1
[8] = Stability in simulated intestinal fluid at pH 6.8 assessed as relative difference measured after 30 mins in presence of pancreatin by HPLC analysis; format: ADME; details: simulated gi fluid, pH 6.8, 0.5 h; outline: as §2
[9] = Stability in simulated intestinal fluid at pH 6.8 assessed as relative difference measured after 120 mins in presence of pancreatin by HPLC analysis; format: ADME; details: simulated gi fluid, pH 6.8, 2 h; outline: as §2
[10] = Solubility of compound in water by HPLC analysis; format: physicochemical
[11] = Stability in simulated gastric fluid at pH 1.2 assessed as relative difference measured after 60 mins in presence of pepsin by HPLC analysis; format: ADME; details: isolated protein, pH 1.2, 1 h; outline: as §2
[12] = Stability in simulated intestinal fluid at pH 6.8 assessed as relative difference measured after 60 mins in presence of pancreatin by HPLC analysis; format: ADME; details: simulated gi fluid, pH 6.8, 1 h; outline: as §2
[13] = Stability in simulated intestinal fluid at pH 6.8 assessed as relative difference measured after 180 mins in presence of pancreatin by HPLC analysis; format: ADME; details: simulated gi fluid, pH 6.8, 3 h; outline: as §2
SH-SY5Y [14] = test: Neuroprotective activity against amyloid beta (1 to 42)-induced toxicity in human SH-SY5Y cells assessed as increase in cell viability at 1 to 250 mg/l measured after 48 hrs by MTT assay; format: functional, cell-based; details: dose 1-250 mg/L
Outline: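 SH-SY5Y cells grown in DMEM/F12 with 10% FBS and differentiated with retinoic acid (10 μM), seeded at 1×10^4 per well and cultured 24 h. Cells were given hybrids at 1–250 mg/L with or without Aβ1-42 (20 μM) for 48 h. MTT (5 mg/mL) added for 4 h at 37°C, DMSO solubilization, read at 570/630 nm. LDH read at 450 nm. Five independent experiments.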

[15] = Stability in simulated intestinal fluid at pH 6.8 assessed as hydrolysis measured immediately in presence of pancreatin by HPLC analysis; format: ADME; details: simulated gi fluid; outline: as §2
Erythrocyte = test: Cytoprotective activity against H2O2-induced oxidative damage in human RBC assessed as restoration of antioxidant activity at 50 to 100 uM measured after 72 hrs by TAC assay relative to control; format: functional; details: dose 50-100 µM

With `COc1cc(/C=C/C(=O)NCCCNC(=O)CCCCC2CCSS2)ccc1O` (centres undefined) the Activity (SH-SY5Y [1]) was “Active”, the Activity (SH-SY5Y [2]) was “Active” and the Activity (SH-SY5Y [3]) was “Active”. For the same compound, the Activity (SH-SY5Y [4]) was “Active”, the “fold change (FC)” value [5] was 0.54% and the “fold change (FC)” value [6] was 0.36%. The Activity (SH-SY5Y [7]) was “Active”, the “fold change (FC)” value [8] was 0.86% and the “fold change (FC)” value [9] was 2.5%. The solubility [10] was 49 µg/mL (≈ 112 µM), the “fold change (FC)” value [11] was 1.78% and the “fold change (FC)” value [12] was 1.04%. The “fold change (FC)” value [13] was 3.46% and the Activity (SH-SY5Y [14]) was “Active”.
With `O=C(CCCCC1CCSS1)NCCCCCOC(=O)Cc1ccc(O)c(O)c1` (centres undefined) the Activity (SH-SY5Y [1]) was “Active”, the Activity (SH-SY5Y [2]) was “Active” and the Stabilty [15] was “Unstable”. The Activity (SH-SY5Y [3]) was “Active”, the Activity (SH-SY5Y [4]) was “Active” and the “fold change (FC)” value [6] was 35.42%. For the same compound, the Activity (SH-SY5Y [7]) was “Active”, the “fold change (FC)” value [11] was 100% and the Activity (Erythrocyte) was 79.2%. For the same compound, the Activity (SH-SY5Y [14]) was “Active”.
